Drawing on ChEMBL document CHEMBL3227993, “Studies on 3-substituted 1,2-benzisoxazole derivatives. 6. Syntheses of 3-(sulfamoylmethyl)-1,2-benzisoxazole derivatives and their anticonvulsant activities” (J Med Chem, 1979), this text covers ED50, TD50 and Activity for 45 compounds.

Active and inactive are the calls of the source. No cut-off for these calls is given here.

Series [1] relates to Mus musculus. The series is described as follows: Anticonvulsant activity in po dosed STD-dd mouse assessed as protection against hind-limb extensor component of maximal electroshock seizure administered via gavage measured 2 hrs after drug dosing. The series is classed as functional. The essentials:
(§1)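 Mice dosed by gavage as a suspension in 5% tragacanth solution. Maximal electroshock was given as 60-Hz, 25-mA current for 0.2 s through corneal electrodes, 2 h after dosing. Protection was scored as prevention of hind-limb extension. Preliminary screen used 100 mg/kg. For ED50, groups of ten mice per dose level at ≥4 dose levels, with values calculated by Litchfield–Wilcoxon.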

A short description of series [2]: Neurotoxicity in po dosed STD-dd mouse assessed as muscle incoordination administered via gavage by rotarod test. The series is classed as toxicity, organism-based, Muscle tissue. The settings on record: in vivo. In a few lines:
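Gavage dosing as a suspension in 5% tragacanth solution, with ten mice per dose level at ≥4 levels. Rotarod test 2 h after dosing used a horizontal rod 2.5 cm in diameter rotating at 11 rpm. Minimal neurotoxicity end point was muscle incoordination, i.e. inability to stay on the rod. NTD50 was calculated by Litchfield–Wilcoxon.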

The test system of series [3] is Mus musculus. Kind of series: Anticonvulsant activity in STD-dd mouse assessed as protection against hind-limb extensor component of maximal electroshock seizure at 100 mg/kg, po administered via gavage measured 2 hrs after drug dosing. Type of series: functional, organism-based. Set-up: dose 100 mg/kg. In a few lines: as §1
(In the maximal electroshock model the usual endpoint is tonic extension of the hind limbs.)

Regarding `O=S(=O)(Cc1noc2ccccc12)NO`, the ED50 (commonly the dose at which the effect has come halfway, by size or by number of responders) with Mus musculus [1] amounted to 32 mg/kg.

On to `CC(C)NS(=O)(=O)Cc1noc2ccc(Br)cc12`, for which the ED50 in the series with Mus musculus [1] was 22 mg/kg. Also, the TD50 (usually the dose at which the toxic effect under study appears in half of the subjects) in series [2] was 93 mg/kg. Regarding `NS(=O)(=O)Cc1noc2cc(F)ccc12`, the ED50 in the series with Mus musculus [1] came to 19 mg/kg. As to `CCCNS(=O)(=O)Cc1noc2ccccc12`, the result in the series with Mus musculus [3] was inactive. For the compound `NS(=O)(=O)CCCc1noc2ccccc12`, in the series with Mus musculus [1], the median effective dose (ED50) amounted to 39 mg/kg. On to `NS(=O)(=O)CCc1noc2ccccc12`, for which the ED50 with Mus musculus [1] turned out to be 26 mg/kg. For the compound `CC(C)NS(=O)(=O)Cc1noc2ccc(F)cc12`, in the series with Mus musculus [1], the ED50 was 38 mg/kg. Further, the TD50 in series [2] was 109 mg/kg. For `CCNS(=O)(=O)Cc1noc2ccc(Br)cc12`, in that order: 18 mg/kg and 66 mg/kg. In the case of `O=S(=O)(Cc1noc2ccccc12)N1CCN(c2ccccc2)CC1`, the result in the series with Mus musculus [3] was inactive. Still for that read-out and setting: under `NS(=O)(=O)Cc1noc2ccc([N+](=O)[O-])cc12` stands “inactive”; under `O=S(=O)(Cc1noc2ccccc12)N1CCN(Cc2ccccc2)CC1`, “inactive”. Consider `NNS(=O)(=O)Cc1noc2ccccc12`, for which, in the series with Mus musculus [3], the outcome was inactive. In the case of `CCNS(=O)(=O)Cc1noc2ccc(F)cc12`, the ED50 in the series with Mus musculus [1] came to 32 mg/kg. Besides, in series [2], the TD50 came out at 200 mg/kg. As for `O=C1NC(=O)C(c2ccccc2)(c2ccccc2)N1` [PHENYTOIN], in the series with Mus musculus [1], the ED50 stood at 10 mg/kg. Moreover, the TD50 in series [2] was determined as 111 mg/kg.

Regarding `CN1CCN(S(=O)(=O)Cc2noc3ccc(Br)cc23)CC1`, the ED50 with Mus musculus [1] came to 88 mg/kg. In addition, in series [2], the TD50 is 87 mg/kg. Consider `CN1CCN(S(=O)(=O)Cc2noc3ccc(F)cc23)CC1`, for which the ED50 in the series on Mus musculus [1] was 100 mg/kg. In addition, the TD50 in series [2] amounted to 142 mg/kg. Taken in the same sequence, the figures for `CN(C)S(=O)(=O)Cc1noc2ccc(F)cc12` were 32 mg/kg and 350 mg/kg.

Take `CC(C)NS(=O)(=O)Cc1noc2ccccc12`: the ED50 in the series with Mus musculus [1] turned out to be 56 mg/kg. The TD50 in series [2] worked out at 340 mg/kg. Taken in the same sequence, the figures for `CCC1(CC)C(=O)NC(=O)N(C)C1=O` [METHARBITAL] were 60.8 mg/kg and 87.9 mg/kg.

`CNS(=O)(=O)Cc1noc2ccc(F)cc12`: the 50% effective dose (ED50) in the series on Mus musculus [1] came out at 35 mg/kg. For the same compound, the TD50 in series [2] amounted to 168 mg/kg. On to `O=S(=O)(Cc1noc2ccccc12)N1CCCCC1`, for which, in the series on Mus musculus [3], the result was inactive.

As to `NS(=O)(=O)Cc1noc2ccccc12` [ZONISAMIDE], in the series with Mus musculus [1], the ED50 turned out to be 20 mg/kg. For the compound `CN(C)S(=O)(=O)Cc1noc2ccc(Cl)cc12`, the ED50 with Mus musculus [1] was 57 mg/kg. The TD50 in series [2] was determined as 250 mg/kg. With `CNS(=O)(=O)Cc1noc2ccccc12`, in the series on Mus musculus [1], the ED50 was determined as 23 mg/kg.

On to `CCNS(=O)(=O)Cc1noc2ccccc12`, for which the ED50 in the series on Mus musculus [1] amounted to 39 mg/kg. Besides, the TD50 in series [2] is 223 mg/kg. Turning to `COC(=O)c1ccccc1NS(=O)(=O)Cc1noc2ccccc12`, the outcome in the series with Mus musculus [3] was inactive.

With `CN(C)S(=O)(=O)Cc1noc2ccc(Br)cc12`, the ED50 in the series with Mus musculus [1] stood at 45 mg/kg. Further, in series [2], the TD50 was found to be 100 mg/kg. Take `CN(C)CCCNS(=O)(=O)Cc1noc2ccccc12`: in the series with Mus musculus [3], the outcome was inactive. Take `O=S(=O)(Cc1noc2ccccc12)Nc1ccccc1`: the result in the series with Mus musculus [3] was inactive. Turning to `CNS(=O)(=O)Cc1noc2ccc(Cl)cc12`, in the series on Mus musculus [1], the ED50 is 20 mg/kg. For the same compound, the TD50 in series [2] turned out to be 60 mg/kg.

Consider `Cc1ccc2onc(CS(N)(=O)=O)c2c1`, for which the outcome in the series on Mus musculus [3] was inactive. Consider `NS(=O)(=O)Cc1noc2ccc(Br)cc12`, for which the ED50 in the series with Mus musculus [1] was determined as 14 mg/kg. The TD50 in series [2] was 60 mg/kg.

`O=S(=O)(Cc1noc2ccccc12)NCCO`: in the series on Mus musculus [3], the outcome was inactive. Regarding `NS(=O)(=O)Cc1noc2ccc(F)cc12`, the ED50 in the series with Mus musculus [1] was determined as 15 mg/kg. With `NS(=O)(=O)Cc1noc2ccc(Cl)cc12`, in the series on Mus musculus [1], the ED50 came out at 14 mg/kg. Moreover, the TD50 in series [2] came out at 52 mg/kg. As for `Cc1cccc2c(CS(N)(=O)=O)noc12`, the outcome with Mus musculus [3] was inactive. Regarding `CC(C)NS(=O)(=O)Cc1noc2ccc(Cl)cc12`, in the series with Mus musculus [1], the 50% effective dose (ED50) is 100 mg/kg. Take `O=S(=O)(Cc1noc2ccccc12)NCc1ccccc1`: the outcome in the series with Mus musculus [3] was inactive. In the case of `O=S(=O)(Cc1noc2ccccc12)N1CCOCC1`, the outcome with Mus musculus [3] was inactive.

Regarding `CN1CCN(S(=O)(=O)Cc2noc3ccccc23)CC1`, the ED50 in the series with Mus musculus [1] is 57 mg/kg. `CN(C)NS(=O)(=O)Cc1noc2ccccc12`: in the series on Mus musculus [3], the result was inactive. As for `CN(C)S(=O)(=O)Cc1noc2ccccc12`, the ED50 in the series on Mus musculus [1] turned out to be 37 mg/kg. For the compound `COc1ccc2onc(CS(N)(=O)=O)c2c1`, the outcome in the series on Mus musculus [3] was inactive. With `CCNS(=O)(=O)Cc1noc2ccc(Cl)cc12`, the ED50 in the series on Mus musculus [1] turned out to be 21 mg/kg. On the same count and under the same terms, the figure for `CNS(=O)(=O)Cc1noc2ccc(Br)cc12` is 15 mg/kg.
